These results are taken from ChEMBL document CHEMBL2311341, “Design, synthesis and inhibitory activities of naringenin derivatives on human colon cancer cells” (Bioorg Med Chem Lett, 2013).

The target of assay [1] is Cyclin-dependent kinase 2/cyclin E1 (Homo sapiens) (UniProt P24864+P24941). As to the kind of experiment: Inhibition of CDK2/cyclinE (unknown origin) using histone-H1 and [gamma-33P]ATP at 10 uM by scintillation counting. Type of assay: protein-complex assay. An outline of the steps:
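CDK2/cyclin E was run under a commercial kinase-profiling protocol in 8 mM MOPS pH 7.0 with 0.2 mM EDTA, 0.1 mg/ml histone H1, 10 mM magnesium acetate and 10 micromolar ATP including γ-³³P-ATP (500 cpm/pmol). Incorporation was measured by scintillation counting, with the no-inhibitor count set as 100% activity. Runs were done in triplicate.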

In assay [2] the test system is Radical scavenging activity. Description: Antioxidant activity assessed as DPPH radical scavenging activity by spectrophotometry. Type of assay: functional. Set-up: concentration or dose not given beside the values. For orientation: DPPH is a stable violet radical that fades when it is reduced.
The subject of the next assay is HCT-116. Description: Cytotoxicity against human HCT116 cells after 7 days by crystal violet staining based clonogenic assay. The class given is functional, cell-based. Conditions: HCT-116, 168 h. An outline of the steps: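 HCT116 cells in DMEM with 10% heat-inactivated FBS, seeded at 5 × 10³ cells/well in 24-well plates, untreated or exposed to four compound concentrations for 7 days. Colonies were fixed with 6% glutaraldehyde and stained with 0.1% crystal violet, and survival density was read by densitometry. IC50 came from curve fitting. The whole experiment was repeated independently three times.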

Each structure is given as a SMILES string.

As usually defined, the inhibition is the change of the read-out against control, counted positive when it falls. Broadly, the IC50 is the concentration that gives 50% inhibition.

As for `Cc1ccccc1C(=O)Oc1cc(O)c2c(c1)OC(c1ccc(O)cc1)CC2=O` (configuration not stated), the inhibition in assay [1] was found to be 48.9%. Further, in assay [2], the Activity came out at 14.2%. Further, the IC50 in the assay on HCT-116 worked out at 6.03 µM.
The corresponding values for `O=C1CC(c2ccc(O)cc2)Oc2cc(O)cc(O)c21` (racemic) are 14.9%, 59.3% and 36.8 µM.
In assay [1], `O=C(Oc1cc(O)c2c(c1)OC(c1ccc(O)cc1)CC2=O)c1cccs1` (configuration not stated) displayed an inhibition of 83.6%. In addition, the Activity in assay [2] was found to be 11.2%. In the assay with HCT-116, this molecule came in with an IC50 of 1.2 µM.
Consider `C=CCOc1cc(O)c2c(c1)OC(c1ccc(O)cc1)CC2=O` (configuration not stated), for which the inhibition in assay [1] worked out at 84%. The Activity in assay [2] came to 20.7%. Also, the IC50 in the assay with HCT-116 came out at 1.91 µM.
On to `CC(C)C(=O)Oc1cc(O)c2c(c1)OC(c1ccc(O)cc1)CC2=O` (configuration not stated), for which the inhibition in assay [1] amounted to 42.1%. The Activity in assay [2] amounted to 15.4%. Further, in the assay with HCT-116, half-maximal inhibition (IC50) was put at 15.9 µM.
In the case of `O=C1O[C@H]([C@@H](O)CO)C(O)=C1O`, the Activity in assay [2] was 89.1%.
The molecule `CCOC(=O)N/N=C1\CC(c2ccc(O)cc2)Oc2cc(O)cc(O)c21` (configuration not stated) registered an inhibition in assay [1] of 62.3%. Moreover, the Activity in assay [2] stood at 70.6%. The same molecule had an IC50 with HCT-116 of 4.35 µM.
In the case of `O=C(Oc1ccccc1)Oc1cc(O)c2c(c1)OC(c1ccc(O)cc1)CC2=O` (configuration not stated), the inhibition in assay [1] amounted to 42%. In assay [2], the Activity came to 15.9%. In the assay with HCT-116, this molecule displayed an IC50 of 20 µM.
